As usually defined, the IC50 is the point on the concentration scale where inhibition reaches its midpoint. The low end stands for inhibition by little substance, the high end for a need for much substance.

This experiment deals with T1, UDP-N-acetylmuramoylalanine-D-glutamyl-lysine-D-alanyl-D-alanine ligase (Streptococcus pneumoniae R6, UniProt Q8DNV6).
T1 sequence (Q8DNV6 whole entry): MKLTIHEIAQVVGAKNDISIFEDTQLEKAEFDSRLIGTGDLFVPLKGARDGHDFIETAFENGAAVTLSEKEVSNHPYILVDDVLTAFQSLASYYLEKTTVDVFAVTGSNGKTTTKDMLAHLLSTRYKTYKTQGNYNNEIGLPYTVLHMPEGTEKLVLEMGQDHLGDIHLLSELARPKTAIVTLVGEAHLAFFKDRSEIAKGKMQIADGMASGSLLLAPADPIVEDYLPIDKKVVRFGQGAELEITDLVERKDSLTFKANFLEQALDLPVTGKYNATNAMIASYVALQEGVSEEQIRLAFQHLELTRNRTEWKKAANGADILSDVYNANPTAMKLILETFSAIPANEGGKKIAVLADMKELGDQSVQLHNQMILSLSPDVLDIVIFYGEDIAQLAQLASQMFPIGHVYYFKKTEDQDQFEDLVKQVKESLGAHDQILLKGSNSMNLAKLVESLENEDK
Put plainly: Antibacterial activity against UDP-MurNAc-pentapeptide synthetase from Streptococcus pneumoniae. A digest of the protocol: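 Activity was read as radiolabeled free phosphate released. IC50 was read graphically from four-point concentration plots spanning it. Each point is the mean of at least two determinations, and each IC50 the mean of at least two independent plots.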
In turn, `CCN(CC)S(=O)(=O)c1ccc(Cl)c(C(=O)Nc2sc3c(c2CN)CCC3)c1` gave an IC50 greater than 100 µM.

In turn, `N#Cc1c(NC(=O)c2cc(S(=O)(=O)N3CCOCC3)ccc2Cl)sc2c1CCCC2` displayed an IC50 of 1.7 µM.

`CCN(CC)S(=O)(=O)c1ccc(Cl)c(CNc2sc3c(c2C#N)CCC3)c1`: the IC50 was greater than 100 µM.

In the case of `N#Cc1c(NC(=O)c2cc(S(=O)(=O)N3CCOCC3)ccc2Cl)sc2c1CCC2`, half-maximal inhibition (IC50) was put at 9 µM.

`N#Cc1c(NC(=O)c2cc(S(=O)(=O)N3CCOCC3)c(Cl)cc2Cl)sc2c1CCCC2`: inhibition was half-maximal at 1 µM (IC50). Compared with the last molecule, the IC50 is about 9-fold lower.

Regarding `CN(C)CCCNS(=O)(=O)c1ccc(Cl)c(C(=O)Nc2sc3c(c2C#N)CCC3)c1`, the IC50 was greater than 100 µM.

For the molecule `CCOC(=O)c1c(NC(=O)c2cc(S(=O)(=O)N(CC)CC)ccc2Cl)sc2c1CCC2`, the IC50 was greater than 100 µM.

Molecule `N#Cc1c(NC(=O)c2cc(S(=O)(=O)N3CCOCC3)c(F)cc2Cl)sc2c1CCC2` yielded an IC50 of 6.4 µM.

As to `CCN(CC)S(=O)(=O)c1ccc(Cl)c(C(=O)Nc2sc3c(c2C#N)CCC3)c1`, the IC50 is 8 µM.

The molecule `N#Cc1c(NC(=O)c2cc(S(=O)(=O)N3CCOCC3)c(Cl)cc2Cl)sc2c1CCC(c1ccccc1)C2` (centres undefined) showed an IC50 of 0.07 µM.

Molecule `N#Cc1c(NC(=O)c2cc(S(=O)(=O)N3CCOCC3)c(NCCCO)cc2Cl)sc2c1CCC2` had an IC50 greater than 100 µM.

As for `CNc1cc(Cl)c(C(=O)Nc2sc3c(c2C#N)CCC3)cc1S(=O)(=O)N1CCOCC1`, 62 µM corresponded to half-maximal inhibition (IC50).

Molecule `N#Cc1c(NC(=O)c2cc(S(=O)(=O)Nc3ccccc3)ccc2Cl)sc2c1CCC2` had an IC50 of 26 µM.

The molecule `CN(C)CCCNc1ccc(S(=O)(=O)N2CCOCC2)cc1C(=O)Nc1sc2c(c1C#N)CCC2` came in with an IC50 of 74 µM. Against the preceding molecule, the IC50 is about 2.8-fold higher.

With `CCN(CC)S(=O)(=O)c1ccc(Cl)c(C(=O)Nc2sc3c(c2C#N)CCCCC3)c1`, it took 3.4 µM to reach half-maximal inhibition (IC50).

As for `CCN(CC)S(=O)(=O)c1ccc(Cl)c(C(=O)N(C)c2sc3c(c2C#N)CCC3)c1`, the IC50 is greater than 100 µM.

In the case of `CCN(CC)S(=O)(=O)c1ccc(Cl)c(C(=O)Nc2sc3c(c2C#N)CCCC3)c1`, the IC50 came to 1.4 µM.

For `CC(COc1ccc(S(=O)(=O)N2CCOCC2)cc1C(=O)Nc1sc2c(c1C#N)CCC2)c1ccccc1` (centres undefined), the IC50 is greater than 100 µM.

The molecule `CCN(CC)S(=O)(=O)c1ccc(Cl)c(C(=O)Nc2sc3c(c2C(N)=O)CCC3)c1` returned an IC50 of 66 µM.

The molecule `CCN(CC)S(=O)(=O)c1ccc(Cl)c(C(=O)Nc2sc3c(c2CNC(C)=O)CCC3)c1` had an IC50 greater than 100 µM.

`CCOC(=O)C1CCc2c(sc(NC(=O)c3cc(S(=O)(=O)N(CC)CC)ccc3Cl)c2C#N)C1` (centres undefined) yielded an IC50 of 6 µM.

Consider `CCN(CC)S(=O)(=O)c1cc(C(=O)Nc2sc3c(c2C#N)CCC3)c(Cl)cc1Cl`, for which half-maximal inhibition (IC50) required 5.2 µM.

For the molecule `CNS(=O)(=O)c1ccc(Cl)c(C(=O)Nc2sc3c(c2C#N)CCC3)c1`, the half-maximal inhibitory concentration (IC50) came to 15 µM.

As to `CN(C)CCCNc1cc(Cl)c(C(=O)Nc2sc3c(c2C#N)CCC3)cc1S(=O)(=O)N1CCOCC1`, the IC50 was greater than 100 µM.

The molecule `N#Cc1c(NC(=O)c2cc(S(=O)(=O)N3CCOCC3)c(Cl)cc2Cl)sc2c1CCC(c1ccc(O)cc1)C2` (centres undefined) came in with an IC50 of 0.022 µM. That is a double-digit nanomolar value.

`CCN(CC)S(=O)(=O)c1ccc(Cl)c(C(=O)Nc2sc3c(c2C#N)CCC(c2ccc(O)cc2)C3)c1` (centres undefined) showed an IC50 of 0.054 µM.

With `N#Cc1c(NC(=O)c2cc(S(=O)(=O)N3CCOCC3)ccc2Br)sc2c1CCC2`, the IC50 came to 4.2 µM.

On to `CCN(CC)S(=O)(=O)c1ccc(Cl)c(C(C)Nc2sc3c(c2C#N)CCC3)c1` (centres undefined), for which the IC50 is greater than 100 µM.

As for `CCOc1ccc(S(=O)(=O)N2CCOCC2)cc1C(=O)Nc1sc2c(c1C#N)CCC2`, the IC50 was greater than 100 µM.

As to `CN(C)c1ccc(S(=O)(=O)N2CCOCC2)cc1C(=O)Nc1sc2c(c1C#N)CCC2`, the IC50 is greater than 100 µM.

Regarding `N#Cc1c(NC(=O)c2cc(S(=O)(=O)N3CCOCC3)c(Cl)cc2Cl)sc2c1CCC2`, half-maximal inhibition (IC50) required 0.3 µM.

In the case of `N#Cc1c(NC(=O)c2cccc(S(=O)(=O)N3CCOCC3)c2)sc2c1CCC2`, the IC50 is greater than 100 µM.

Take `N#Cc1c(NC(=O)c2cc(S(=O)(=O)N3CCOCC3)ccc2Cl)sc2c1CCCCC2`: it took 4.2 µM to reach half-maximal inhibition (IC50).

For `CCN(CC)S(=O)(=O)c1cc(C(=O)Nc2sc3c(c2C#N)CCC(c2ccc(O)cc2)C3)c(Cl)cc1Cl` (centres undefined), the IC50 came out at 0.067 µM.

The record behind these values is ChEMBL document CHEMBL1148431, “Structure-activity relationships of novel potent MurF inhibitors” (Bioorg Med Chem Lett, 2004).
